Laboratory results: ChEMBL document CHEMBL1938286, “A concise synthesis of viscolin, and its anti-inflammatory effects through the suppression of iNOS, COX-2, ERK phosphorylation and proinflammatory cytokines expressions” (Eur J Med Chem, 2012)
Calls of active or inactive are those of the source. The rule behind the calls is not given here.

How the values were obtained:
Mus musculus [1] = assay: Antiinflammatory activity in carrageenan-stimulated ICR mouse assessed as decrease in number of inflammatory cells at 8 mg/kg, ip measured after 5 hrs; assay type: functional, organism-based; parameters: dose 8 mg/kg
Summary of the method: (§1)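 Male ICR mice were dosed 30 min before intraplantar carrageenan, and paw biopsies were taken 5 h later. Tissue was fixed in Dietric solution for 1 week at room temperature, dehydrated in graded ethanol and paraffin-embedded. 7-thickness sections were stained with hematoxylin–eosin or Van Gieson and examined by light microscopy.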

RAW264.7 [2] = assay: Antiinflammatory activity in mouse RAW264.7 cells assessed as inhibition of LPS-induced PGE2 production at 10 uM administered 1 hr before LPS challenge measured after 24 hrs by ELISA
Mus musculus [3] = assay: Antiinflammatory activity in carrageenan-stimulated ICR mouse assessed as decrease in cellular infiltration to intercellular spaces at 8 mg/kg, ip measured after 5 hrs; assay type: functional, organism-based; parameters: dose 8 mg/kg; summary of the method: as §1
Mus musculus [4] = assay: Antiinflammatory activity in carrageenan-stimulated ICR mouse assessed as reduction in COX2 immunoreactive cells at 8 mg/kg, ip measured after 5 hrs; assay type: functional, organism-based; parameters: dose 8 mg/kg
RAW264.7 [5] = assay: Antiinflammatory activity in mouse RAW264.7 cells assessed as inhibition of LPS-induced NO production administered 1 hr before LPS challenge measured after 24 hrs by Griess method; assay type: functional, cell-based
Mus musculus [6] = assay: Antiinflammatory activity in carrageenan-stimulated ICR mouse assessed as effect on connective tissue damage at 8 mg/kg, ip measured after 5 hrs; assay type: functional, organism-based; parameters: dose 8 mg/kg; summary of the method: as §1
Mus musculus [7] = assay: Antioxidant activity in carrageenan-stimulated ICR mouse assessed as increase in CAT activity at 2 mg/kg, ip measured after 5 hrs; assay type: functional; details: route intraperitoneal
Summary of the method: (§2)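 Male ICR mice (n = 6 per group) received the drug 30 min before intraplantar carrageenan, and paw tissue was taken at the 5th hr. Total SOD was measured by inhibition of cytochrome c reduction, CAT by Aebi's method, and cytosolic GPx by Paglia–Valentine. Activities are in U/mg protein, given as mean ± SEM.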

RAW264.7 [8] = assay: Antiinflammatory activity in LPS-stimulated mouse RAW264.7 cells assessed as inhibition of iNOS protein expression after 24 hrs by Western blot analysis; assay type: functional, cell-based
RAW264.7 [9] = assay: Antiinflammatory activity in mouse RAW264.7 cells assessed as inhibition of LPS-induced PGE2 production at 20 uM administered 1 hr before LPS challenge measured after 24 hrs by ELISA
Mus musculus [10] = assay: Antioxidant activity in carrageenan-stimulated ICR mouse assessed as increase in GPx activity at 4 mg/kg, ip measured after 5 hrs; assay type: functional; details: route intraperitoneal; summary of the method: as §2
RAW264.7 [11] = assay: Antiinflammatory activity in mouse RAW264.7 cells assessed as inhibition of LPS-induced PGE2 production administered 1 hr before LPS challenge measured after 24 hrs by ELISA
Mus musculus [12] = assay: Antiinflammatory activity in carrageenan-stimulated ICR mouse assessed as vascular localization of inflammatory cells at 8 mg/kg, ip measured after 5 hrs; assay type: functional, organism-based; parameters: dose 8 mg/kg; summary of the method: as §1
Mus musculus [13] = assay: Antiinflammatory activity in ICR mouse assessed as inhibition of carrageenan-induced hind paw edema at 8 mg/kg, ip measured after 4 hrs; assay type: functional, organism-based; parameters: dose 8 mg/kg
RAW264.7 [14] = assay: Antiinflammatory activity in LPS-stimulated mouse RAW264.7 cells assessed as inhibition of COX-2 protein expression after 24 hrs by Western blot analysis; assay type: functional, cell-based
RAW264.7 [15] = assay: Antiinflammatory activity in mouse RAW264.7 cells assessed as inhibition of LPS-induced NO production at 10 uM administered 1 hr before LPS challenge measured after 24 hrs by Griess method; assay type: functional, cell-based
Mus musculus [16] = assay: Antiinflammatory activity in carrageenan-stimulated ICR mouse assessed as reduction in iNOS immunoreactive cells at 8 mg/kg, ip measured after 5 hrs; assay type: functional, organism-based; parameters: dose 8 mg/kg
Mus musculus [17] = assay: Antiinflammatory activity in ICR mouse assessed as inhibition of carrageenan-induced hind paw edema at 8 mg/kg, ip measured after 5 hrs; assay type: functional, organism-based; parameters: dose 8 mg/kg
Mus musculus [18] = assay: Antiinflammatory activity in carrageenan-stimulated ICR mouse assessed as decrease in intercellular spaces at 8 mg/kg, ip measured after 5 hrs; assay type: functional, organism-based; parameters: dose 8 mg/kg; summary of the method: as §1
RAW264.7 [19] = assay: Antiinflammatory activity in mouse RAW264.7 cells assessed as inhibition of LPS-induced NO production at 20 uM administered 1 hr before LPS challenge measured after 24 hrs by Griess method; assay type: functional, cell-based
Mus musculus [20] = assay: Antiinflammatory activity in carrageenan-stimulated ICR mouse assessed as decrease in neutrophil number at 8 mg/kg, ip measured after 5 hrs; assay type: functional, organism-based; parameters: dose 8 mg/kg; summary of the method: as §1
Mus musculus [21] = assay: Antioxidant activity in carrageenan-stimulated ICR mouse assessed as increase in CAT activity at 8 mg/kg, ip measured after 5 hrs; assay type: functional; details: route intraperitoneal; summary of the method: as §2
Mus musculus [22] = assay: Antiinflammatory activity in ICR mouse assessed as decrease in carrageenan-induced serum TNFalpha level at 8 mg/kg, ip measured after 5 hrs; assay type: functional, organism-based; parameters: dose 8 mg/kg
Summary of the method: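 Male ICR mice (18–25 g, n = 6 per group). Carrageenan was injected intraplantar into the paw, with drug given 30 min beforehand. Serum was collected at the 5th hr. Nitrite was measured colorimetrically by Griess reaction, and TNF-α by commercial ELISA. Data are mean ± SEM.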

RAW264.7 [23] = assay: Antiinflammatory activity in mouse RAW264.7 cells assessed as inhibition of LPS-induced TNFalpha production administered 1 hr before LPS challenge measured after 24 hrs by ELISA
Mus musculus [24] = assay: Antioxidant activity in carrageenan-stimulated ICR mouse assessed as increase in CAT activity at 4 mg/kg, ip measured after 5 hrs; assay type: functional; details: route intraperitoneal; summary of the method: as §2
Mus musculus [25] = assay: Antioxidant activity in carrageenan-stimulated ICR mouse assessed as increase in GPx activity at 8 mg/kg, ip measured after 5 hrs; assay type: functional; details: route intraperitoneal; summary of the method: as §2
Mus musculus [26] = assay: Down regulation of COX-2 protein expression in carrageenan-stimulated ICR mouse at 8 mg/kg, ip measured after 5 hrs by Western blot analysis; assay type: functional; details: route intraperitoneal
Summary of the method: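 Male ICR mice (18–25 g, n = 6 per group) received intraplantar carrageenan. Paw tissue was taken 5 h after carrageenan. Lysates were made in RIPA buffer and 30 µg protein run on SDS-PAGE/PVDF immunoblot with ECL detection. Band intensities were quantified relative to the carrageenan-alone group across three independent experiments.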

RAW264.7 [27] = assay: Down regulation of iNOS protein expression in LPS-stimulated mouse RAW264.7 cells at 20 uM after 24 hrs by Western blot analysis; assay type: functional
Summary of the method: (§3)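 RAW 264.7 cells were pretreated with test agent for 1 h, then stimulated with 100 ng/mL LPS for 24 h. Lysates were made in RIPA buffer and 30 µg protein resolved by SDS-PAGE, blotted to PVDF and blocked with 1% BSA. Primary antibody ran overnight at 4 °C, HRP secondary 1 h at 37 °C. Detection was by ECL, with band intensity expressed relative to control.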

RAW264.7 [28] = assay: Antiinflammatory activity in mouse RAW264.7 cells assessed as inhibition of LPS-induced NO production at 5 uM administered 1 hr before LPS challenge measured after 24 hrs by Griess method; assay type: functional, cell-based
RAW264.7 [29] = assay: Down regulation of COX-2 protein expression in LPS-stimulated mouse RAW264.7 cells at 20 uM after 24 hrs by Western blot analysis; assay type: functional; summary of the method: as §3
Mus musculus [30] = assay: Antiinflammatory activity in ICR mouse assessed as decrease in carrageenan-induced inflammatory response at 8 mg/kg, ip measured after 5 hrs; assay type: functional, organism-based; parameters: dose 8 mg/kg; summary of the method: as §1

SMILES: COc1cc(CCCc2c(OC)cc(O)c(OC)c2OC)ccc1O [VISCOLIN]
- Activity (Mus musculus [1]): Active
- Activity (RAW264.7 [2]): Active
- Activity (Mus musculus [3]): Active
- Activity (Mus musculus [4]): Active
- Activity (RAW264.7 [5]): Dose-dependent effect
- IC50 (RAW264.7 [5]): 17.8 µM
- Activity (Mus musculus [6]): Active
- Activity (Mus musculus [7]): 3.92 U/mg
- Activity (RAW264.7 [8]): Dose-dependent effect
- Activity (RAW264.7 [9]): Active
- Activity (Mus musculus [10]): 10.97 U/mg
- IC50 (RAW264.7 [11]): 14.4 µM
- Activity (Mus musculus [12]): Active
- Activity (Mus musculus [13]): Active
- Activity (RAW264.7 [14]): Dose-dependent effect
- Activity (RAW264.7 [15]): Active
- Activity (Mus musculus [16]): Active
- Activity (Mus musculus [17]): Active
- Activity (Mus musculus [18]): Active
- Activity (RAW264.7 [19]): Active
- Activity (Mus musculus [20]): Active
- Activity (Mus musculus [21]): 4.98 U/mg
- Activity (Mus musculus [22]): Active
- Activity (RAW264.7 [23]): Dose-dependent effect
- IC50 (RAW264.7 [23]): 17.3 µM
- Activity (Mus musculus [24]): 4.28 U/mg
- Activity (Mus musculus [25]): 11.54 U/mg
- Activity (Mus musculus [26]): 76.2%
- Activity (RAW264.7 [27]): 83.8%
- Activity (RAW264.7 [28]): Active
- Activity (RAW264.7 [29]): 70.6%
- Activity (Mus musculus [30]): Active
